Measurements gathered from unrelated publications.
TEK: Angiopoietin-1 receptor (TEK, Homo sapiens, UniProt Q02763)
TEK Y897S: Angiopoietin-1 receptor (TEK, Homo sapiens, UniProt Q02763, Y897S)

| Compound | target | observed | mode | method | tested at | endpoint | value |
| --- | --- | --- | --- | --- | --- | --- | --- |
| CCN(CC)CCNC(=O)c1c(C)[nH]c(/C=C2\C(=O)Nc3ccc(F)cc32)c1C | TEK | enzyme activity | inhibitor | – | 10 µM | inhibition | 74% |
| Cc1ccc(NC(=O)c2ccc(C)c(C(F)(F)F)c2)cc1C#Cc1nn(C2CCC(O)CC2)c2ncnc(N)c12 (centres unmarked) | TEK Y897S | enzyme activity | inhibitor | – | 10 µM | remaining activity | 0% |
| Cc1ccc(Nc2nccc(N(C)c3ccc4c(C)n(C)nc4c3)n2)cc1S(N)(=O)=O | TEK | cell-free assay | – | – | 0.5 µM | remaining signal | 69.3% |
| Cn1cc(Cl)c2c(Oc3c(F)cc(Nc4cc(Cl)nc(N)n4)cc3F)ccnc21 | TEK | cell-free assay | – | competition with immobilised ligand | 0.1 µM | remaining binding | 100% |
| COc1cc(Nc2cnc(C#N)c(O[C@H](C)CN(C)C)n2)ncc1-c1cnn(C)c1 | TEK | enzyme activity | inhibitor | radiometric | 1 µM | remaining activity | 102% |
| Cc1noc([C@H]2C[C@@H](c3ccc(C(F)(F)F)cc3)CN(C(=O)N3CCS(=O)(=O)C3)C2)n1 | TEK | cell-free assay | – | competition with immobilised ligand | 1 µM | remaining binding | 100% |
| CNCc1ccc(-c2cc(-c3nc(-c4ccc(S(=O)(=O)C(C)C)cc4)cnc3N)on2)cc1 | TEK | enzyme activity | inhibitor | – | 2 µM | inhibition | 44% |
| CCOc1cc(-c2nncn2C)ccc1Nc1ncc2cc(C)nc(NCC(C)(C)C)c2n1 | TEK | enzyme activity | inhibitor | FRET | 1 µM | inhibition | < 15% |
| CC(C)CC(=O)N1CCc2nc(-c3ccc(Br)cc3)nc(N(C)Cc3ccccc3)c2C1 | TEK | cell-free assay | – | competition with immobilised ligand | 0.1 µM | remaining binding | 100% |
| CC(C)(C)c1nc(-c2cccc(NS(=O)(=O)c3c(F)cccc3F)c2F)c(-c2ccnc(N)n2)s1 | TEK | enzyme activity | inhibitor | radiometric | 1 µM | remaining activity | 58% |
| COc1cc2ncnc(Nc3ccc(Oc4ccccc4)cc3C)c2cc1OC | TEK | enzyme activity | inhibitor | – | 1 µM | inhibition | 13% |
| CC/C(=N\NC(=O)NCc1cccc(O)c1)c1ccc(O)c(C)c1O | TEK | enzyme activity | inhibitor | – | 0.1 µM | inhibition | -0.2% |
| N#CCCc1ccc2c(c1)-c1[nH]c3ccc([N+](=O)[O-])cc3c1CC(=O)N2 | TEK | cell-free assay | – | – | 0.5 µM | remaining signal | 97.6% |
| O=C(CSc1nc2nccnc2c(=O)n1CCc1ccccc1)Nc1nccs1 | TEK | enzyme activity | inhibitor | – | 10 µM | inhibition | 6% |
| Cc1ccc(C(=O)Nc2ccc(CN3CCN(C)CC3)c(C(F)(F)F)c2)cc1C#Cc1cnc2cccnn12 | TEK | cell-free assay | – | – | 23.5 nM | remaining signal | 5.2% |
| Cc1cc(NC(=O)c2cccc3cc(-c4cccc5[nH]nc(N)c45)ccc23)ccc1F | Angiopoietin-1 receptor (TEK, Homo sapiens, UniProt Q02763, R849W) | enzyme activity | inhibitor | – | 0.1 µM | activity vs control | 93% |
| Cc1cnc(NC2CCOCC2)nc1-n1cnc(C(=O)NC(CN)c2cc(F)cc(Cl)c2)c1 (centres unmarked) | TEK Y897S | enzyme activity | inhibitor | radiometric | 1 µM | remaining activity | 105% |
| CNC(=O)c1cc2c(Oc3ccc(NC(=O)C4(C(=O)Nc5ccc(F)cc5)CC4)cc3)ccnc2cc1OC | TEK | enzyme activity | inhibitor | radiometric | 1 µM | inhibition | 99% |
| CCCS(=O)(=O)Nc1ccc(F)c(C(=O)c2c[nH]c3ncc(-c4ccc(Cl)cc4)cc23)c1F | TEK | enzyme activity | inhibitor | – | 1 µM | inhibition | < 10% |
| CCCCN(CCCC)C(=O)CN1C[C@@H](c2cc(OC)c3c(c2)OCO3)[C@H](C(=O)O)[C@H]1CC(C)(C)CCC | TEK | cell-free assay | – | competition with immobilised ligand | 1 µM | remaining binding | 100% |
| Cc1[nH]c(/C=C2\C(=O)Nc3ccc(F)cc32)c(C)c1C(=O)N[C@H]1CCN(C(=O)N(C)C)C1 | TEK | enzyme activity | inhibitor | – | 1 µM | remaining activity | 87% |
| CC1=C(C#N)[C@@H](c2ccc3[nH]nc(C)c3c2)C(C#N)=C(c2ccc(Cl)cc2)N1 | TEK | cell-free assay | – | competition with immobilised ligand | 1 µM | remaining binding | 74.5% |
| O=C1NC(=O)c2cc(Nc3ccc(F)cc3)c(Nc3ccc(F)cc3)cc21 | TEK | cell-free assay | – | – | 0.5 µM | remaining signal | 97.6% |
| CN([C@@H]1CCc2c(CC(=O)O)c3cc(S(C)(=O)=O)ccc3n2C1)S(=O)(=O)c1ccc(F)cc1 | TEK | cell-free assay | – | competition with immobilised ligand | 1 µM | remaining binding | 88% |
| Cc1ccc(C(=O)NCc2ccsc2)cc1C#Cc1cn(C(C)C)c2ncnc(N)c12 | TEK | enzyme activity | inhibitor | – | 1 µM | activity vs control | 6% |
| CCCOc1ccc([C@H]2[C@H](C(=O)O)[C@@H](c3ccc4c(c3)OCO4)CN2CC(=O)Nc2c(CC)cccc2CC)cc1 | TEK | cell-free assay | – | competition with immobilised ligand | 1 µM | remaining binding | 100% |
| CCCOc1ccc(OC)c(F)c1C(=O)c1ccc(C(=O)N[C@@H]2CNC[C@H]2NC(=O)c2ccc3[nH]ncc3c2)cc1 | TEK | enzyme activity | inhibitor | – | 10 µM | remaining activity | 49% |
| CN(C)c1ncnc(-c2ccc3nc(Nc4cc(CN5CCN(C(=O)CC(F)(F)F)CC5)ccn4)[nH]c3c2)c1Cl | TEK | cell-free assay | – | competition with immobilised ligand | 1 µM | remaining binding | 87% |
| Cc1sc(C(=O)NC2COC2)cc1-n1cc(NC(=O)Nc2c(F)cccc2Cl)cn1 | TEK | enzyme activity | inhibitor | – | 10 µM | remaining activity | 86.6% |
